Reference: ChEMBL document CHEMBL2407011, “Novel 2-(2,4-dioxo-1,3-thiazolidin-5-yl)acetamides as antioxidant and/or anti-inflammatory compounds” (Eur J Med Chem, 2013)
≈ marks a conversion by molar mass, not a printed value.

Experiments:
[1] = tested on: THP-1; assay: Antiinflammatory activity in human THP1 cells assessed as inhibition of PMA-induced MCP-1 secretion preincubated for 1 hr prior PMA-challenge measured after 48 hrs by ELISA; type: functional, cell-based
Summary of the method: (§1)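 THP1 cells at 2 x 10^5 cells/mL were pretreated 1 h with 5, 10 and 20 µM compound, then stimulated with 10 ng/mL PMA for 48 h. Supernatant IL-1β or MCP-1 was measured by ELISA at 450 nm (corrected at 570 nm) and quantified from a standard curve. Percent inhibition was taken versus control and IC50 derived, reported as mean ± SD of three independent experiments.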

[2] = Antioxidant activity assessed as inhibition of lipid peroxidation activity after 15 mins by MDA assay; type: functional
Summary of the method: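 Egg yolk diluted 1:1 in PBS (0.1 M, pH 7.45) served as substrate. Compound (50–300 µg/mL) was added with FeSO4 (25 mM stock) and incubated 15 min at 37 °C. Reaction stopped with 20% TCA plus 0.8% thiobarbituric acid, then heated 15 min at 100 °C. MDA adduct read at 532 nm; % inhibition versus control, EC50 from triplicates.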

[3] = tested on: THP-1; assay: Antiinflammatory activity in human THP1 cells assessed as inhibition of PMA-induced IL-1beta secretion preincubated for 1 hr prior PMA-challenge measured after 48 hrs by ELISA; type: functional, cell-based; summary of the method: as §1
[4] = Hemolysis of human erythrocytes after 30 mins by spectrophotometry; type: ADME, cell-based, Erythrocyte
Summary of the method: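 Citrated human blood centrifuged (3,000 g, 10 min), erythrocytes washed in PBS pH 7.4 and made up as a 1.25% suspension. Suspension incubated with H2O2 (2.5 mM) and compound (50–300 µg/mL) 30 min at 37 °C, stopped on ice, centrifuged, read at 540 nm. Inhibition = (AH2O2 − Asample)/(AH2O2 − Anormal) × 100.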

[5] = Antioxidant activity assessed as superoxide radical scavenging activity after 5 mins by spectrophotometry; type: functional
Summary of the method: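 Superoxide generated by PMS/NADH reducing NBT, in 16 mM Tris-HCl pH 8.0 with […], 50 µM NBT, 10 µM PMS and compound (5–180 µg/mL). After 5 min at room temperature, formazan read at 560 nm; % scavenging versus control, EC50 from triplicates.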

[6] = Antioxidant activity assessed as DPPH scavenging activity after 30 mins by UV-visible spectrophotometry; type: functional
Summary of the method: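 Methanolic compound solutions (5–180 µg/mL) mixed 1:1 by volume with 0.002% DPPH in methanol, shaken and kept in the dark 30 min. Absorbance read at 517 nm; % scavenging = (Acontrol − Asample)/Acontrol × 100. EC50 is the concentration scavenging 50% of radicals; mean of three experiments.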

[7] = tested on: THP-1; assay: Antiinflammatory activity against PMA-stimulated human THP1 cells assessed as IL-1beta levels after 48 hrs by ELISA (reference value: 172 +/- 0.71 pg/ml); type: functional
[8] = tested on: THP-1; assay: Antiinflammatory activity against PMA-stimulated human THP1 cells assessed as MCP-1 levels after 48 hrs by ELISA (reference value: 3521.63 +/- 79.78 pg/ml); type: functional
[9] = Homo sapiens, Erythrocyte, 0.5 h, read-out: EC50

Row | Compound | IC50 [1] [µM] | EC50 [2] | IC50 [3] [µM] | EC50 ([4]; erythrocyte) | EC50 [5] | EC50 [6] | EC50 [4, 9] [µg/mL] | Activity [7] [pg/mL] | Activity [8] [pg/mL]
1 | O=C(CC1SC(=O)NC1=O)Nc1nc(-c2ccc(F)cc2)cs1 (stereo not given) | 17.6 | Not Active | > 50 | Not Active | Not Active | 52.69 µg/mL (≈ 150 µM) |  |  | 
2 | O=C(CC1SC(=O)NC1=O)Nc1nc(-c2ccc(Br)cc2)cs1 (stereo not given) | 49.1 | Not Active | 33.1 | Not Active | Not Active | 49.71 µg/mL (≈ 121 µM) |  |  | 
3 | O=C(CC1SC(=O)NC1=O)Nc1nc(-c2ccc(I)cc2)cs1 (stereo not given) | 31.7 |  | > 50 | Not Active |  | Not Active |  |  | 
4 | O=C(CC1SC(=O)NC1=O)Nc1nc(-c2ccccc2Cl)cs1 (stereo not given) | 26.5 |  | 18.2 |  |  | Not Active |  |  | 
5 | O=C(CC1SC(=O)NC1=O)Nc1nc(-c2cccc(Cl)c2)cs1 (stereo not given) | 34.2 |  | 23.4 |  |  | Not Active |  |  | 
6 | Cc1ccccc1-c1csc(NC(=O)CC2SC(=O)NC2=O)n1 (stereo not given) | 18.8 |  | 7.66 |  |  | Not Active |  |  | 
7 | Cc1cccc(-c2csc(NC(=O)CC3SC(=O)NC3=O)n2)c1 (stereo not given) | 18.9 |  | 11.7 | Not Active | Not Active | 90.16 µg/mL (≈ 260 µM) |  |  | 
8 | O=C(CC1SC(=O)NC1=O)Nc1nc(-c2ccccc2F)cs1 (stereo not given) | 16.7 | Not Active | > 50 | Not Active | Not Active | 82.5 µg/mL (≈ 235 µM) |  |  | 
9 | COc1ccccc1-c1csc(NC(=O)CC2SC(=O)NC2=O)n1 (stereo not given) | > 50 | 131.79 µg/mL (≈ 363 µM) | 7.23 |  | 79.94 µg/mL (≈ 220 µM) | 58.68 µg/mL (≈ 161 µM) | 96.6 (≈ 266 µM) |  | 
10 | O=C(CC1SC(=O)NC1=O)Nc1nc2ccccc2s1 (stereo not given) | 20.8 | 149.7 µg/mL (≈ 487 µM) | > 50 |  | 101.18 µg/mL (≈ 329 µM) | 52.18 µg/mL (≈ 170 µM) | 107 (≈ 349 µM) |  | 
11 | O=C(CC1SC(=O)NC1=O)Nc1nc2ccc([N+](=O)[O-])cc2s1 (stereo not given) | 20.3 | Not Active | 6.83 | Not Active | Not Active | 39.76 µg/mL (≈ 113 µM) |  |  | 
12 | COc1ccc2nc(NC(=O)CC3SC(=O)NC3=O)sc2c1 (stereo not given) | 39.6 | Not Active | 7.03 | Not Active | Not Active | 51.82 µg/mL (≈ 154 µM) |  |  | 
13 | CCOc1ccc2nc(NC(=O)CC3SC(=O)NC3=O)sc2c1 (stereo not given) | 63.1 | Not Active | > 50 | Not Active | Not Active | 62.9 µg/mL (≈ 179 µM) |  |  | 
14 | O=C(CC1SC(=O)NC1=O)Nc1nc(-c2ccccc2)cs1 (stereo not given) | 30.4 |  | 9.6 |  |  | Not Active |  |  | 
15 | O=C(CC1SC(=O)NC1=O)Nc1nc(-c2ccc(Cl)cc2)cs1 (stereo not given) | > 50 |  | 16.3 |  |  | Not Active |  |  | 
16 | O=C1O[C@H]([C@@H](O)CO)C(O)=C1O [ASCORBIC ACID] |  | 139.97 µg/mL (≈ 795 µM) |  |  | 21.01 µg/mL (≈ 119 µM) | 40.28 µg/mL (≈ 229 µM) | 96.6 (≈ 549 µM) |  | 
17 | O=c1cc(-c2ccc(O)c(O)c2)oc2cc(O)cc(O)c12 [LUTEOLIN] |  | 149.7 µg/mL (≈ 523 µM) |  |  | 31.01 µg/mL (≈ 108 µM) | 44.18 µg/mL (≈ 154 µM) | 107 (≈ 375 µM) |  | 
18 | CCc1ccc(CCOc2ccc(CC3SC(=O)NC3=O)cc2)nc1 (stereo not given) [PIOGLITAZONE] | 18.8 |  | > 50 |  |  |  |  | 165 | 2588.33
19 | CN1C(C(=O)Nc2ccccn2)=C(O)c2ccccc2S1(=O)=O [PIROXICAM] |  |  | 21.3 |  |  |  |  |  | 
